Measured values as given in paper PMC9066373 (Journal for Immunotherapy of Cancer, 2022).

System: HHD-DR1 mice
Experiment: Immunization of HHD-DR1 mice, IFN-γ ELISPOT of splenocytes
Type: in vivo
Details: HHD-DR1 mice n=4, poly(I:C), in words
Procedure, shortened: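 HHD-DR1 transgenic mice (human HLA-A*02.01 and HLA-DRB1*01; n=4/group) received a CD8 neoantigen peptide with poly(I:C), combined with a CD4 neoantigen peptide, anti-CD40 or both. Adjuvants were given at 50 µg/mouse. Class I peptide was injected s.c.; class II peptide i.v., boosted 1 week later. Spleens were taken 7 days after the last dose. Splenocytes (8×10⁵/well) were peptide-stimulated (10–0.01 µM) for 24 h and read by IFN-γ ELISPOT, no-peptide background subtracted.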

## KYVYDFGVSV
  Response against KYV when antiCD40 is added to KYV plus EVT: antiCD40 did not improve responses
